Data published in publication PMC8319936 (ACS Omega, 2021).

How the values were obtained:
Rat pharmacokinetics = assay type: in vivo, Sprague Dawley rats; settings: Sprague Dawley, plasma
How it was run: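 Sprague Dawley rats (N = 3) were dosed i.v. at 1 mpk in 70% PEG or by oral gavage as a methylcellulose suspension. Serial blood samples were anticoagulated and centrifuged to plasma. Parent compound was quantified in plasma, and PK parameters were calculated by noncompartmental analysis.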

[1] = tested on: collagen antibody-induced arthritis; experiment: Murine collagen antibody-induced arthritis; assay type: in vivo, female B10.RIII mice; settings: 100 mg/kg twice daily oral gavage from day 4, day 14
How it was run: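 Female B10.RIII mice, 8–10 weeks old, received 2 mg anti-collagen II monoclonal antibody cocktail i.p., then 37.5 μg LPS i.p. 3 days later. From day 4, compounds or vehicle (1% CMC, 0.015% Tween 80, 10 mL/kg) were given by oral gavage twice daily. Each limb was scored visually daily, days 3–14, and group mean computed. Body weight recorded every other day.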

[2] = target: catalytic domain of recombinant human MMP-8 (Homo sapiens, UniProt P22894); experiment: MMP-8 biochemical assay
How it was run: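 FRET cleavage assay with 2 nM recombinant human MMP-8 catalytic domain and 2 μM quenched FRET peptide substrate. Incubated 30 min at 28 °C/80% humidity; fluorescence read at ex 485/em 535 nm.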

PAMPA permeability = assay type: in vitro ADME
Caco-2 permeability = assay type: in vitro ADME; settings: human, Caco-2, pH 7.4
How it was run: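 Caco-2 cells were seeded at 80,000 cells/cm2 on polycarbonate Transwell filters and grown 21–25 days. Monolayers were pre-equilibrated with HBSS pH 7.4 for 30 min at 37 °C. Dosing solution was 50 mM nominal in HBSS, stirred overnight at room temperature, filtered and added apically (A/B) or basolaterally (B/A). Receiver sampled at 15–150 min, in duplicate. Papp (cm/s) by LC/MS/MS.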

hPPB = assay type: in vitro ADME; settings: human
[3] = target: catalytic domain of human MMP13 (Homo sapiens, UniProt P45452); experiment: Biochemical MMP-13 FRET assay; settings: vs compound 13

Chain of catalytic domain of recombinant human MMP-8 (P22894 100-262 limits assumed): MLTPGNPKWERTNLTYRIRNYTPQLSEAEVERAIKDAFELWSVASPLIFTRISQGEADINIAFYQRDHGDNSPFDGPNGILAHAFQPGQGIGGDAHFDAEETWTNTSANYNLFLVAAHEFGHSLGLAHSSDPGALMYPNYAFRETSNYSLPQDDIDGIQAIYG

| half-life (Rat pharmacokinetics) [h] | IC50 [2] [µM] | Papp (PAMPA permeability) [×10⁻⁶ cm/s] | Papp A→B at 150 min, 50 mM (Caco-2 permeability) [×10⁻⁶ cm/s] | Papp B→A at 150 min, 50 mM (Caco-2 permeability) [×10⁻⁶ cm/s] | hPPB (% bound) (hPPB) | loss of potency relative to 13 [3] [fold] | Compound | overall mean arthritic score vs vehicle control [1] |
| --- | --- | --- | --- | --- | --- | --- | --- | --- |
| 1.8 | – | – | – | – | – | – | CCNC(=O)c1nc(-c2ccc3[nH]c(-c4nc(C)no4)cc3c2)c(C)[nH]1 [Compound 15, 4-Methyl-5-[2-(3-methyl-[1,2,4]oxadiazol-5-yl)-1H-indol-5-yl]-1H-imidazole-2-carboxylic Acid Ethylamide] | – |
| 0.9 | 3.1 | 29 | 3.5 | 9 | 93 | – | Cc1noc(-c2cc3cc(-c4nc(C(=O)NCc5ccncc5)[nH]c4C)ccc3[nH]2)n1 [Compound 17, 4-Methyl-5-[2-(3-methyl-[1,2,4]oxadiazol-5-yl)-1H-indol-5-yl]-1H-imidazole-2-carboxylic Acid (Pyridin-4-ylmethyl)-amide] | significantly reduced |
| – | – | – | – | – | – | 10 | Cc1noc(-c2cc3cc(-c4[nH]c(C(=O)NCc5ccccc5)nc4C)ccc3[nH]2)n1 [Compound 21, 4-Methyl-5-[2-(3-methyl-[1,2,4]oxadiazol-5-yl)-1H-indol-5-yl]-1H-imidazole-2-carboxylic Acid Benzylamide] | – |
